Data as given in ChEMBL document CHEMBL1136878, “6-amino-4-oxo-1,3-diphenyl-2-thioxo-1,2,3,4-tetrahydropyrimidine-5-carbonyl derivatives as a new class of potent inhibitors of Interleukin-8-induced neutrophil chemotaxis” (Bioorg Med Chem, 2009).
Calls of active or inactive are those of the source. The rule behind the calls is not given here.

Legend:
[1] = target: T1, C-X-C chemokine receptor type 1 (Homo sapiens) (UniProt P25024); test: Binding affinity to CXCR1
T1 sequence (whole entry): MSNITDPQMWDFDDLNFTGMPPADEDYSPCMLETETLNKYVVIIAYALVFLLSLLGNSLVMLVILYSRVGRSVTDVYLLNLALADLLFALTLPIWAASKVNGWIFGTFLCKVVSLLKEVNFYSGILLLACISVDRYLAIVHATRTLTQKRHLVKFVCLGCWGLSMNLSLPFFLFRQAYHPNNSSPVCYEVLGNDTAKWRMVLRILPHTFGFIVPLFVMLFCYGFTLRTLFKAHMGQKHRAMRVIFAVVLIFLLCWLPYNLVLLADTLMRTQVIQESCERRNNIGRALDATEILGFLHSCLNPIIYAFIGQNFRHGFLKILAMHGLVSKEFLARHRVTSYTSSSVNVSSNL

[2] = target: T2, C-X-C chemokine receptor type 2 (Homo sapiens) (UniProt P25025); test: Binding affinity to CXCR2
T2 sequence (whole entry): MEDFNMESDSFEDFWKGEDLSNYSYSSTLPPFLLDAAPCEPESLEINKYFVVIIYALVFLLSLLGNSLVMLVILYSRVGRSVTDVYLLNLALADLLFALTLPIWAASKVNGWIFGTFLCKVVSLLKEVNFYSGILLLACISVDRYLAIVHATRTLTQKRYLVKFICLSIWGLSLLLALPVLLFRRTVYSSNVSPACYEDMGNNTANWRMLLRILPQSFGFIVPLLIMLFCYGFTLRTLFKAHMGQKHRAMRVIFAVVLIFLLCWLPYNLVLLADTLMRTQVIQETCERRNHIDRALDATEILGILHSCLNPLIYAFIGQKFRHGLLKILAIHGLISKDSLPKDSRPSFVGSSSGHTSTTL

[3] = Cytotoxicity against human neutrophils assessed as cell viability by ethidium bromide-fluorescein diacetate test; format: cell-based, Neutrophil; set-up: concentration or dose not given beside the values; conditions: read-out: Activity
Procedure, shortened: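 Neutrophils (2 × 10^6/mL) from healthy donor blood, incubated 2 h at 37 °C in CO2 atmosphere with compounds. Cells then stained with fluorescein diacetate/ethidium bromide in HBSS, 10 min at room temperature. Scored under UV dark-field: green = intact membrane (viable), red nucleus = necrotic; percentage viable cells.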

Neutrophil [4] = test: Inhibition of chemotaxis in human neutrophils assessed as inhibition of C5a-induced migration by Boyden chamber assay; format: functional, cell-based
Procedure, shortened: (§1)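 Donor blood neutrophils (dextran sedimentation, Ficoll-Hypaque, hypotonic lysis; >97% pure), preincubated with compound 15 min at room temperature. 4 × 10^5 cells in upper compartment of blind-well chamber, 3 µm cellulose ester filter. Lower compartment: IL-8 10^-9 M, fMLP 10^-8 M or C5a 10^-9 M. Incubation 37 °C, 45 min. Leading-front distance read at ×400, five fields/filter, duplicates. Net migration = stimulated minus spontaneous. IC50 by nonlinear regression, mean of ≥3 experiments.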

Neutrophil [5] = test: Inhibition of chemotaxis in human neutrophils assessed as inhibition of IL8-induced migration by Boyden chamber assay; format: functional, cell-based; procedure, shortened: as §1
Mus musculus [6] = test: Inhibition of chemotaxis in zymosan-induced peritonitis Swiss mouse model assessed as number of peritoneal cells per cavity at 50 mg/kg, po pretreated 1 hr before zymosan-challenge measured 4 hrs post inducer challenge (Rvb=31.5+/-1.2 million); format: functional
Mus musculus [7] = test: Inhibition of chemotaxis in zymosan-induced peritonitis Swiss mouse model assessed as peritoneal protein concentration at 50 mg/kg, po pretreated 1 hr before zymosan-challenge measured 4 hrs post inducer challenge (Rvb=1961+/-[…]); format: functional
Mus musculus [8] = test: Inhibition of chemotaxis in zymosan-induced peritonitis Swiss mouse model assessed as number of peritoneal granulocytes per cavity at 50 mg/kg, po pretreated 1 hr before zymosan-challenge measured 4 hrs post inducer challenge (Rvb=27.1+/-3.5 million); format: functional
Neutrophil [9] = test: Inhibition of chemotaxis in human neutrophils assessed as inhibition of fMLP-induced migration by Boyden chamber assay; format: functional, cell-based; procedure, shortened: as §1
Mus musculus [10] = test: Inhibition of chemotaxis in zymosan-induced peritonitis Swiss mouse model assessed as number of peritoneal cells per cavity at 3 mg/kg, po pretreated 1 hr before zymosan-challenge measured 4 hrs post inducer challenge (Rvb=31.5+/-1.2 million); format: functional
Mus musculus [11] = test: Inhibition of chemotaxis in zymosan-induced peritonitis Swiss mouse model assessed as peritoneal protein concentration at 3 mg/kg, po pretreated 1 hr before zymosan-challenge measured 4 hrs post inducer challenge (Rvb=1961+/-160 µg/mL)
Mus musculus [12] = test: Inhibition of chemotaxis in zymosan-induced peritonitis Swiss mouse model assessed as number of peritoneal granulocytes per cavity at 3 mg/kg, po pretreated 1 hr before zymosan-challenge measured 4 hrs post inducer challenge (Rvb=27.1+/-3.5 million); format: functional

Row | IC50 (Neutrophil [5]) [nM] | SMILES | viability [3] [%] | Activity (Neutrophil [9]) | other results
1 | 0.02 | CCOC(=O)c1c(NCCN(CC)CC)n(-c2ccccc2)c(=S)n(-c2ccccc2)c1=O | ≥ 94 | inactive | Activity [1]: inactive; Activity [2]: inactive; Activity (Neutrophil [4]): inactive; Activity (Mus musculus [6]): 23.8 million; Activity (Mus musculus [7]): 1520 µg/mL; Activity (Mus musculus [8]): 17.7 million
2 | 0.61 | CCOC(=O)c1c(NCCNc2ccccc2)n(-c2ccccc2)c(=S)n(-c2ccccc2)c1=O | ≥ 94 | inactive | Activity [1]: inactive; Activity [2]: inactive
3 | 3.89 | CCOC(=O)c1c(NCCCN(C)C)n(-c2ccccc2)c(=S)n(-c2ccccc2)c1=O | ≥ 94 | inactive | –
4 | 31.2 | COC(=O)c1c(NCC(OC)OC)n(-c2ccccc2)c(=S)n(-c2ccccc2)c1=O | ≥ 94 | inactive | –
5 | 172 | CCOC(=O)c1c(NCCN2CCOCC2)n(-c2ccccc2)c(=S)n(-c2ccccc2)c1=O | ≥ 94 | inactive | –
6 | 1.36 | CCOC(=O)c1c(NCCOC)n(-c2ccccc2)c(=S)n(-c2ccccc2)c1=O | ≥ 94 | inactive | Activity [1]: inactive; Activity [2]: inactive
7 | 1.61 | CCOC(=O)c1c(NCCC2CCCN2C)n(-c2ccccc2)c(=S)n(-c2ccccc2)c1=O (stereo unspecified) | ≥ 94 | inactive | Activity [1]: inactive; Activity [2]: inactive
8 | 6.86 | CC(=O)c1c(NCCN(C)C)n(-c2ccccc2)c(=S)n(-c2ccccc2)c1=O | ≥ 94 | inactive | –
9 | 3.32 | COC(=O)c1c(NCCN(C)C)n(-c2ccccc2)c(=S)n(-c2ccccc2)c1=O | ≥ 94 | inactive | –
10 | 14.8 | CC(=O)c1c(N2CCN(C)CC2)n(-c2ccccc2)c(=S)n(-c2ccccc2)c1=O | ≥ 94 | inactive | –
11 | 29.6 | COC(=O)c1c(NCCc2c[nH]c3ccccc23)n(-c2ccccc2)c(=S)n(-c2ccccc2)c1=O | ≥ 94 | inactive | –
12 | 85.4 | CCOC(=O)c1c(NCCN2CCCCC2)n(-c2ccccc2)c(=S)n(-c2ccccc2)c1=O | ≥ 94 | inactive | –
13 | 0.49 | CCOC(=O)c1c(NCCc2ccccn2)n(-c2ccccc2)c(=S)n(-c2ccccc2)c1=O | ≥ 94 | inactive | Activity [1]: inactive; Activity [2]: inactive
14 | – | C[C@@H]1C[C@H]2[C@@H]3CCC4=CC(=O)C=C[C@]4(C)[C@@]3(F)[C@@H](O)C[C@]2(C)[C@@]1(O)C(=O)CO [DEXAMETHASONE] | – | – | Activity (Mus musculus [10]): 22 million; Activity (Mus musculus [11]): 1400 µg/mL; Activity (Mus musculus [12]): 18.5 million
15 | 0.1 | CCOC(=O)c1c(NCCN(C)C)n(-c2ccccc2)c(=S)n(-c2ccccc2)c1=O | ≥ 94 | inactive | Activity (Neutrophil [4]): inactive
16 | 0.18 | CC(C)OC(=O)c1c(NCCN(C)C)n(-c2ccccc2)c(=S)n(-c2ccccc2)c1=O | ≥ 94 | inactive | Activity (Neutrophil [4]): inactive
17 | 0.21 | CCN(CC)CCNc1c(C(=O)OC(C)C)c(=O)n(-c2ccccc2)c(=S)n1-c1ccccc1 | ≥ 94 | inactive | Activity (Neutrophil [4]): inactive
18 | 10.8 | COC(=O)c1c(NCCc2ccc(S(N)(=O)=O)cc2)n(-c2ccccc2)c(=S)n(-c2ccccc2)c1=O | ≥ 94 | inactive | –
